Data: article PMC6219460 (SLAS discovery : advancing life sciences R & D, 2017)
Where two headings read alike, the source gives them in different places.

Key:
human CB2 receptor [1] = molecular target: T1, human CB2 receptor (Homo sapiens, UniProt P34972); assay type: binding; settings: for selectivity for CB2 versus CB1 (in words): from radioligand binding at CB2 and CB1
human CB2 receptor [2] = molecular target: T1, human CB2 receptor; assay: [35S]GTPγS binding assay, HEK293 membranes expressing CB2; assay type: biochemical; settings: 10 μM GDP
In short: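 HEK293 membranes expressing recombinant human CB2 (8 µg/well) were incubated with 0.1 nM [35S]GTPγS, 10 µM GDP, 0.1% (w/v) BSA and test compound (typically 1 nM–10 µM) in 50 mM Tris-HCl pH 7.4, 3 mM MgCl2, 0.2 mM EGTA, 100 mM NaCl. Nonspecific binding was set with 10 µM unlabeled GTPγS. Reactions were stopped by filtration. Duplicates, three experiments.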

human CB1 receptor = human CB1 receptor (Homo sapiens, UniProt P21554); assay type: binding; settings: for inhibition of [3H]CP 55,940 binding to CB1 receptors (in words): concentrations up to 10 μM
[3] = Ki (μM) CB2, [3H]CP 55,940 tracer at 1.5 nM
[4] = log (EC50, Molar) GTPγS binding CB2, 0.1 nM [35S]GTPγS
[5] = EC50 GTPγS binding, 0.1 nM [35S]GTPγS
[6] = read-out: log (Ki, Molar) CB1 (converted), [3H]CP 55,940 tracer at 1.5 nM

T1 sequence (P34972 whole entry): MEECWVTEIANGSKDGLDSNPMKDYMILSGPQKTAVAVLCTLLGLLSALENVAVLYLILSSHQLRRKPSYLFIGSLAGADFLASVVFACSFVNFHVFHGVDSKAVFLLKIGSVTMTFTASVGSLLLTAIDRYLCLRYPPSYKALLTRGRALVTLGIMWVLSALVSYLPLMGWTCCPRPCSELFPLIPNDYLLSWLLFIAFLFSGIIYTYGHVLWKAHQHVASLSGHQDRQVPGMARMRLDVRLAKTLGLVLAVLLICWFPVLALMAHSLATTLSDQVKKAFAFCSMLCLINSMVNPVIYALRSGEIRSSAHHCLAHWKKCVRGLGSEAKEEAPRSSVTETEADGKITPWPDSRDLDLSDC
Sequence of human CB1 receptor (P21554 whole entry): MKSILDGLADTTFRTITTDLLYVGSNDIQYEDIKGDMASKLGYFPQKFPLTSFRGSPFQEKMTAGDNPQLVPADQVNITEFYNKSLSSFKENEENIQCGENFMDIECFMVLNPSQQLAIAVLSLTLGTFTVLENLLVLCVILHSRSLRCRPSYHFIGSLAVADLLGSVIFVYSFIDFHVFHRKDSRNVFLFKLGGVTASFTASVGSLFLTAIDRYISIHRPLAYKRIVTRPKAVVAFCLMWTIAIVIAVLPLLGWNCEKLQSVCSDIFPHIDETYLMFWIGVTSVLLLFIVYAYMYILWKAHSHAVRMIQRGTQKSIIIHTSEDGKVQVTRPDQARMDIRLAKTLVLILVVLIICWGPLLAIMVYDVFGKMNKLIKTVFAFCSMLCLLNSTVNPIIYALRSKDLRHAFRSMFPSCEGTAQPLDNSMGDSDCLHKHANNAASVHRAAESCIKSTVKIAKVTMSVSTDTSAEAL

Ki (human CB2 receptor [1]; [3]) | selectivity for CB2 versus CB1 (in words) (human CB2 receptor [1]) | EC50 (human CB2 receptor [2]; [4]) | Ki (human CB1 receptor) | EC50 (human CB2 receptor [2]; [5]) | inhibition of [3H]CP 55,940 binding to CB1 receptors (in words) (human CB1 receptor) | Ki (human CB1 receptor; [6]) | Ki (human CB2 receptor [1]; log (Ki, Molar) CB2, [3H]CP 55,940 tracer at 1.5 nM) | Structure (SMILES)
0.8 µM | only weakly selective | 39.8 nM | 1600 nM |  |  |  |  | CCc1c(C)sc(NC(=O)C(Sc2ccccc2)c2ccccc2)c1C(=O)OC (stereo not drawn) [Compound 3, methyl 4-ethyl-5-methyl-2-(2-phenyl-2 (phenylthio)acetamido)thiophene-3-carboxylate]
2.3 µM | selectively bind CB2 receptors |  | > 10000 nM | 500 nM | no measurable inhibition | > 10000 nM |  | CC(C)c1cc(C2CCCN2C(=O)c2cc(-c3ccc4c(c3)OCO4)on2)no1 (stereo not drawn) [Compound 1, (5-(benzo[d][1,3]dioxol-5-yl)isoxazol-3-yl)(2-(5-isopropylisoxazol-3-yl)pyrrolidin-1-yl)methanone]
1.1 µM | only weakly selective | 501 nM | 1800 nM |  |  |  |  | c1ccc(Nc2nc3ccccc3nc2Nc2ccccc2)cc1 [Compound 2, N2,N3-diphenylquinoxaline-2,3-diamine]
0.2 µM | selectively bind CB2 receptors |  | > 10000 nM | 80 nM | no detectable inhibition | > 10000 nM | 0.251 µM | CC1CCN(C(NC(=O)c2ccc(C(C)(C)C)cc2)C(Cl)(Cl)Cl)CC1 (stereo not drawn) [Compound 4, 4-(tert-butyl)-N-(2,2,2-trichloro-1-(4-methylpiperidin-1 yl)ethyl)benzamide]
